{"data": "Experimental data pooled from the literature", "MTNR1A": "Melatonin receptor type 1A (MTNR1A, Homo sapiens, UniProt P48039)", "Grm1": "Metabotropic glutamate receptor 1 (Grm1, Rattus norvegicus, UniProt P23385)", "BMP2K": "BMP-2-inducible protein kinase (BMP2K, Homo sapiens, UniProt Q9NSY1)", "murC": "UDP-N-acetylmuramate--L-alanine ligase (murC, Escherichia coli K-12, UniProt P17952)", "Trypanothione synthetase": "Trypanothione synthetase (Trypanosoma cruzi, UniProt Q9GT49)", "note": "Lines come from different studies, so protocols differ."}
{"SMILES": "COc1cc2c(CCNC(C)=O)c[nH]c2cc1I", "target": "MTNR1A", "test": "cAMP, agonist, TR-FRET", "system": "CHO-K1", "setting": "20 min", "measurement": "Emax", "result": "98%"}
{"SMILES": "O=C(Nc1ccc(N2C(=O)c3ccccc3C2=O)c(Cl)c1)c1ncccc1O", "target": "Grm1", "test": "calcium signal, positive allosteric modulator", "system": "T-REx-293", "measurement": "Emax", "result": "105%"}
{"SMILES": "NS(=O)(=O)c1ccc(CNc2nc(Nc3cccc(NC(=O)N4CCCC4)c3)ncc2Br)cc1", "target": "BMP2K", "test": "enzyme activity, inhibitor, radiometric", "setting": "1 µM", "measurement": "remaining activity", "result": "1%"}
{"SMILES": "COc1ccc2cccc(CCNC(C)=O)c2c1", "target": "MTNR1A", "test": "β-arrestin recruitment, agonist", "system": "CHO-K1", "setting": "90 min", "measurement": "Emax", "result": "96%"}
{"SMILES": "N#Cc1ccc(COc2ccccc2C=NNS(=O)(=O)Cc2ccccc2F)cc1", "target": "murC", "test": "enzyme activity, inhibitor, absorbance", "setting": "100 µM", "measurement": "remaining activity", "result": "59%"}
{"SMILES": "CN(C)C1CCN(CC#Cc2nn(C3CCCC3)c3nc(NCc4ccccc4)ncc23)C1 (stereo not shown)", "target": "Testis-specific serine/threonine-protein kinase 1 (TSSK1B, Homo sapiens, UniProt Q9BXA7)", "test": "enzyme activity, inhibitor, FRET", "setting": "1 µM", "measurement": "inhibition", "result": "-2%"}
{"SMILES": "O=C(Nc1ccc(C=NNS(=O)(=O)c2ccc3ccccc3c2)cc1)c1ccc([N+](=O)[O-])cc1", "target": "murC", "test": "enzyme activity, inhibitor, absorbance", "setting": "50 µM", "measurement": "remaining activity", "result": "71%"}
{"SMILES": "O=C(c1ccc(F)cc1)N(Cc1ccccc1)C1CCCCC1", "target": "Substance-P receptor (TACR1, Homo sapiens, UniProt P25103)", "test": "cell-free assay", "setting": "10 µM", "measurement": "inhibition", "result": "20%"}
{"SMILES": "FC(F)(F)Oc1cccc(-c2cnc3ccc(-c4ccncc4)nn23)c1", "target": "Serine/threonine-protein kinase SIK3 (SIK3, Homo sapiens, UniProt Q9Y2K2)", "test": "enzyme activity, inhibitor, radiometric", "setting": "1 µM", "measurement": "activity vs control", "result": "93%"}
{"SMILES": "COc1cc2c(CCNC(C)=O)c(I)[nH]c2cc1[N+](=O)[O-]", "target": "MTNR1A", "test": "cAMP, agonist, TR-FRET", "system": "CHO-K1", "setting": "20 min", "measurement": "Emax", "result": "92%"}
{"SMILES": "CCCOc1ccc(OC)c(F)c1C(=O)c1ccc(C(=O)N[C@@H]2CNC[C@H]2NC(=O)c2ccc3[nH]ncc3c2)cc1", "target": "Rho-associated protein kinase 2 (ROCK2, Homo sapiens, UniProt O75116)", "test": "enzyme activity, inhibitor", "setting": "0.1 µM", "measurement": "remaining activity", "result": "25%"}
{"SMILES": "NS(=O)(=O)c1ccc(CNc2ccnc(Nc3cccc(NC(=O)N4CCCC4)c3)n2)cc1", "target": "BMP2K", "test": "enzyme activity, inhibitor, radiometric", "setting": "1 µM", "measurement": "remaining activity", "result": "80%"}
{"SMILES": "COc1cc(I)c2[nH]cc(CCNC(C)=O)c2c1", "target": "MTNR1A", "test": "GTPγS binding, agonist, radiometric", "setting": "cell membranes", "measurement": "Emax", "result": "39%"}
{"SMILES": "O=C(NCCCNc1nc(Nc2cccc(CN3CCOCC3)c2)ncc1C1CC1)C1CCC1", "target": "BMP2K", "test": "enzyme activity, inhibitor, radiometric", "setting": "1 µM", "measurement": "remaining activity", "result": "3%"}
{"SMILES": "Cc1ccc(C(=O)Nc2ccc(CN3CCN(C)CC3)c(C(F)(F)F)c2)cc1C#Cc1cnc2cccnn12", "target": "Ephrin type-B receptor 6 (EPHB6, Homo sapiens, UniProt O15197)", "test": "cell-free assay", "setting": "23.5 nM", "measurement": "remaining signal", "result": "85%"}
{"SMILES": "COc1ccc2ncn(CCNC(C)=O)c2c1", "target": "MTNR1A", "test": "β-arrestin recruitment, agonist", "system": "CHO-K1", "setting": "90 min", "measurement": "Emax", "result": "92%"}
{"SMILES": "N#Cc1ccc(COc2ccccc2C=NNS(=O)(=O)c2ccc3ccccc3c2)cc1", "target": "murC", "test": "enzyme activity, inhibitor, absorbance", "setting": "100 µM", "measurement": "remaining activity", "result": "36%"}
{"SMILES": "O=C(Nc1ccc(S(=O)(=O)N2CCC(Cl)CC2)cc1)c1ccc([N+](=O)[O-])o1", "target": "MTNR1A", "test": "ligand displacement, radioligand", "setting": "10 µM", "measurement": "inhibition", "result": "8%"}
{"SMILES": "COc1ccc2[nH]cc(CCNC(C)=O)c2c1I", "target": "MTNR1A", "test": "cAMP, agonist, TR-FRET", "system": "CHO-K1", "setting": "20 min", "measurement": "Emax", "result": "90%"}
{"SMILES": "Cc1cc(NC(=O)c2cccc3cc(-c4cccc5[nH]nc(N)c45)ccc23)ccc1F", "target": "MAPK/MAK/MRK overlapping kinase (MOK, Homo sapiens, UniProt Q9UQ07)", "test": "enzyme activity, inhibitor", "setting": "0.1 µM", "measurement": "activity vs control", "result": "95%"}
{"SMILES": "Cc1nn(CC(F)(F)F)cc1Nc1ncc(Br)c(NCCc2cnc[nH]2)n1", "target": "BMP2K", "test": "enzyme activity, inhibitor, radiometric", "setting": "1 µM", "measurement": "remaining activity", "result": "47%"}
{"SMILES": "Oc1ccc(-c2nc(-c3ccncc3)c(-c3ccc(F)cc3)[nH]2)cc1", "target": "BRWD3 (Homo sapiens, UniProt Q6RI45)", "test": "thermal stability, DSF", "setting": "10 µM", "measurement": "ΔTm", "result": "0.66 °C"}
{"SMILES": "COc1cc(NC(C)=O)c(Cl)cc1C(=O)Nc1nccs1", "target": "Prostaglandin G/H synthase 1 (PTGS1, Homo sapiens, UniProt P23219)", "test": "enzyme activity, inhibitor", "setting": "10 µM", "measurement": "inhibition", "result": "72%"}
{"SMILES": "O=C(CN1C(=O)Cc2c([nH]c3ccc(Br)cc23)-c2ccc(Cl)cc21)Nc1ccccc1", "target": "Trypanothione synthetase", "test": "enzyme activity, inhibitor, absorbance", "setting": "30 µM", "measurement": "inhibition", "result": "29.6%"}
{"SMILES": "CCc1ccc2scc(CCNC(C)=O)c2c1", "target": "MTNR1A", "test": "β-arrestin recruitment, agonist", "system": "CHO-K1", "setting": "90 min", "measurement": "Emax", "result": "75%"}
{"SMILES": "N#Cc1ccc(COc2ccccc2C=NNS(=O)(=O)c2ccccc2[N+](=O)[O-])cc1", "target": "murC", "test": "enzyme activity, inhibitor, absorbance", "setting": "100 µM", "measurement": "remaining activity", "result": "95%"}
{"SMILES": "CCN(Cc1ccccc1C(F)(F)F)C(=O)C1CCN(S(=O)(=O)c2ccc3[nH]ncc3c2)CC1", "target": "B1 bradykinin receptor (BDKRB1, Homo sapiens, UniProt P46663)", "test": "ligand displacement, radioligand", "setting": "10 µM", "measurement": "inhibition", "result": "8%"}
{"SMILES": "NCCCCNC(=O)CN1C(=O)Cc2c([nH]c3ccc(Br)cc23)-c2ccc(Cl)cc21", "target": "Trypanothione synthetase", "test": "enzyme activity, inhibitor, absorbance", "setting": "30 µM", "measurement": "inhibition", "result": "6.7%"}
{"SMILES": "O=C(NCCCNc1nc(Nc2cccc(NC(=O)N3CCCC3)c2)ncc1Br)C1CCC1", "target": "BMP2K", "test": "enzyme activity, inhibitor, radiometric", "setting": "1 µM", "measurement": "remaining activity", "result": "-1%"}
{"SMILES": "Nc1ncnc2occ(-c3ccc(NC(=O)Nc4cc(C(F)(F)F)ccc4F)cc3)c12", "target": "Receptor-type tyrosine-protein kinase FLT3 (FLT3, Homo sapiens, UniProt P36888, ITD)", "test": "cell-free assay, inhibitor", "setting": "20 µM", "measurement": "remaining signal", "result": "0.1%"}
{"SMILES": "NC(=O)CN1C(=O)Cc2c([nH]c3ccc(Br)cc23)-c2ccc(Cl)cc21", "target": "Trypanothione synthetase", "test": "enzyme activity, inhibitor, absorbance", "setting": "30 µM", "measurement": "inhibition", "result": "5.2%"}
{"SMILES": "Cc1cccnc1C(=O)Nc1ccc(N2C(=O)c3ccccc3C2=O)c(Cl)c1", "target": "Grm1", "test": "calcium signal, positive allosteric modulator", "system": "T-REx-293", "measurement": "Emax", "result": "109%"}
{"SMILES": "Cc1nn(CC(F)(F)F)cc1Nc1ncc(Br)c(NCCCNC(=O)C2CCC2)n1", "target": "BMP2K", "test": "enzyme activity, inhibitor, radiometric", "setting": "1 µM", "measurement": "remaining activity", "result": "19%"}
{"SMILES": "N#Cc1ccc(COc2ccccc2C=NNS(=O)(=O)Cc2ccccc2)cc1", "target": "murC", "test": "enzyme activity, inhibitor, absorbance", "setting": "100 µM", "measurement": "remaining activity", "result": "100%"}
{"SMILES": "O=C(NCCCNc1nc(Nc2cccc(NC(=O)N3CCCC3)c2)ncc1C1CC1)C1CCC1", "target": "BMP2K", "test": "enzyme activity, inhibitor, radiometric", "setting": "1 µM", "measurement": "remaining activity", "result": "8%"}
{"SMILES": "Oc1cccc(Nc2nc(-c3ccc(F)cc3F)cs2)c1", "target": "5-hydroxytryptamine receptor 2C (HTR2C, Homo sapiens, UniProt P28335)", "test": "ligand displacement, radioligand", "setting": "10 µM", "measurement": "inhibition", "result": "17.4%"}
{"SMILES": "NNC(=O)CN1C(=O)Cc2c([nH]c3ccc(Br)cc23)-c2ccc(Cl)cc21", "target": "Trypanothione synthetase", "test": "enzyme activity, inhibitor, absorbance", "setting": "30 µM", "measurement": "inhibition", "result": "10.1%"}
